Measured values: ChEMBL document CHEMBL1122441, “Structure-activity relationships of synthetic antibiotic analogues of anisomycin” (1983)
Values after ≈ are worked out from the molar mass of the structure shown.

Experiments:
Actinomyces israelii = test: Antibacterial activity against Actinomyces israelii, activity expressed as inhibitory zone (mm, diameter); assay type: functional
In short: (§1)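 Agar diffusion: disks loaded with 0.05 mg drug (stock 1 mg/mL in Me2SO-EtOH 1:9) on brain-heart infusion agar seeded 1:100 with 48-h anaerobe culture grown in thioglycolate broth; incubated anaerobically at 37 °C for 24 h; zone diameter measured in mm.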

Bacteroides fragilis = test: Antibacterial activity against Bacteroides fragilis, activity expressed as […] inhibitory zone (mm, diameter); assay type: functional
In short: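 Agar diffusion vs B. fragilis grown in thioglycolate broth: 0.05 mg drug per paper disk (stock 1 mg/mL, Me2SO-EtOH 1:9), brain-heart infusion agar seeded with 48-h culture at 1:100, anaerobic 37 °C, 24 h; zone diameter in mm.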

Clostridium novyi = test: Antibacterial activity against Clostridium novyi, activity expressed as inhibitory zone (mm, diameter); assay type: functional; in short: as §1
Candida albicans [1] = test: Antifungal activity against Candida albicans, activity expressed as […] inhibitory zone (mm, diameter); assay type: functional
In short: (§2)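 Yeast grown in Sabouraud's dextrose broth, 24-h culture seeded 1:100 into agar; paper disks carrying 0.05 mg drug (from 1 mg/mL stock in Me2SO-EtOH 1:9); 37 °C, read after 48 h as zone diameter (mm).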

Epidermophyton floccosum [2] = test: Antifungal activity against Epidermophyton floccosum, activity expressed as inhibitory zone (mm, diameter); assay type: functional
In short: (§3)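 Dermatophytes grown in Sabouraud's dextrose broth, 4-5 day cultures seeded 1:100 into agar; disks with 0.05 mg drug (1 mg/mL stock, Me2SO-EtOH 1:9); grown and tested at 28 °C, zone diameter (mm) read after 48 h.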

Epidermophyton floccosum [3] = test: Antifungal activity against Epidermophyton floccosum, activity expressed as minimum inhibitory concentration (ug/mL); assay type: functional
Entamoeba histolytica [4] = test: Antiprotozoal activity measured as the conc for <[…]% inhibition of Entamoeba histolytica; assay type: functional, organism-based
Cutibacterium acnes = test: Antibacterial activity against Propionibacterium acnes, activity expressed as inhibitory zone (mm, diameter); assay type: functional; in short: as §1
Saccharomyces cerevisiae [5] = test: Antifungal activity against Saccharomyces cerevisiae, activity expressed as inhibitory zone (mm, diameter); assay type: functional; in short: as §2
Saccharomyces cerevisiae [6] = test: Antifungal activity against Saccharomyces cerevisiae, activity expressed as minimum inhibitory concentration (ug/mL).; assay type: functional
Tritrichomonas suis [7] = test: Antiprotozoal activity measured as the conc for 95-[…]% inhibition of Trichomonas foetus; assay type: functional, organism-based
Tritrichomonas suis [8] = test: Antiprotozoal activity measured as the conc for <[…]% inhibition of Trichomonas foetus; assay type: functional, organism-based
Streptococcus pyogenes = test: Antibacterial activity against Streptococcus pyogenes C, activity expressed as inhibitory zone (mm, diameter); assay type: functional; in short: as §1
Trichomonas vaginalis [9] = test: Antiprotozoal activity measured as the conc for 95-[…]% inhibition of Trichomonas vaginalis; assay type: functional, organism-based
Trichomonas vaginalis [10] = test: Antiprotozoal activity measured as the conc for <[…]% inhibition of Trichomonas vaginalis; assay type: functional, organism-based
Trichophyton benhamiae [11] = test: Antifungal activity against Trichophyton mentagrophytes, activity expressed as inhibitory zone (mm, diameter); assay type: functional, Arthroderma benhamiae; in short: as §3
Trichophyton benhamiae [12] = test: Antifungal activity against Trichophyton mentagrophytes, activity expressed as minimum inhibitory concentration (ug/mL).; assay type: functional, Arthroderma benhamiae
Candida albicans [13] = test: Antifungal activity against Candida albicans, activity expressed as minimum inhibitory concentration (ug/mL); assay type: functional
In short: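 Tube dilution in Sabouraud's dextrose broth (ca. 3 mL/tube) at 37 °C; inoculum from 24-h yeast culture, 1:1000 in saline. Drug dissolved in Me2SO-EtOH (1:9), stock 3.2 mg/mL; twofold serial dilutions 32 to 0.06 µg/mL. Read after 48 h; MIC = lowest concentration with no visible growth.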

Entamoeba histolytica [14] = test: Antiprotozoal activity measured as the conc for 100% inhibition of Entamoeba histolytica; assay type: functional, organism-based
In short: (§4)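 E. histolytica (J 190) grown 48 h at 37 °C in modified Boeck Drbohlav medium, pooled; 0.6 × 10^6 organisms inoculated into 10 mL medium with drug at 32 to 0.06 µg/mL, incubated 48 h.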

Entamoeba histolytica [15] = test: Antiprotozoal activity measured as the conc for 95-[…]% inhibition of Entamoeba histolytica; assay type: functional, organism-based
Tritrichomonas suis [16] = test: Antiprotozoal activity measured as the conc for 100% inhibition of Trichomonas foetus; assay type: functional, organism-based
In short: (§5)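 Protozoa grown 48 h (T. vaginalis in TYM 721, T. foetus in TYM 359, E. histolytica J 190 in modified Boeck Drbohlav medium, 37 °C) and pooled; 0.6 × 10^6 organisms into 10-mL tubes with drug 32 to 0.06 µg/mL, 48 h; inhibition scored microscopically against untreated controls as 100, >95, 95-25 or <25%.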

Tritrichomonas suis [17] = test: Antiprotozoal activity measured as the conc for >95% inhibition of Trichomonas foetus; assay type: functional, organism-based; in short: as §5
Trichomonas vaginalis [18] = test: Antiprotozoal activity measured as the conc for 100% inhibition of Trichomonas vaginalis; assay type: functional, organism-based; in short: as §5
Trichomonas vaginalis [19] = test: Antiprotozoal activity measured as the conc for >95% inhibition of Trichomonas vaginalis; assay type: functional, organism-based; in short: as §5
Entamoeba histolytica [20] = test: Antiprotozoal activity measured as the conc for >95% inhibition of Entamoeba histolytica; assay type: functional, organism-based; in short: as §4
Saccharomyces cerevisiae [21] = test: Antifungal activity against Saccharomyces cerevisiae, activity expressed as inhibitory zone (mm, diameter); QA is questionable activity; assay type: functional, organism-based; in short: as §2
Candida albicans [22] = test: Antifungal activity against Candida albicans, activity expressed as minimum inhibitory concentration ([…]); assay type: functional
Saccharomyces cerevisiae [23] = test: Antifungal activity against Saccharomyces cerevisiae, activity expressed as minimum inhibitory concentration ([…]).; assay type: functional
Trichophyton benhamiae [24] = test: Antifungal activity against Trichophyton mentagrophytes, activity expressed as minimum inhibitory concentration ([…]).; assay type: functional, Arthroderma benhamiae
Epidermophyton floccosum [25] = test: Antifungal activity against Epidermophyton floccosum, activity expressed as minimum inhibitory concentration ([…]); assay type: functional
[26] = Epidermophyton floccosum, read-out: MIC
[27] = Saccharomyces cerevisiae, read-out: MIC
[28] = Trichophyton benhamiae, read-out: MIC
[29] = Candida albicans, read-out: MIC

| Compound | Inhibitory zone (Actinomyces israelii) | Inhibitory zone (Bacteroides fragilis) | Inhibitory zone (Clostridium novyi) | Inhibitory zone (Candida albicans [1]) | Inhibitory zone (Epidermophyton floccosum [2]) | MIC (Epidermophyton floccosum [3]; [26]) | Inhibitory zone (Cutibacterium acnes) | Inhibitory zone (Saccharomyces cerevisiae [5]) | MIC (Saccharomyces cerevisiae [6]; [27]) | Concentration (Tritrichomonas suis [8]) | Inhibitory zone (Streptococcus pyogenes) | Concentration (Trichomonas vaginalis [9]) | Concentration (Trichomonas vaginalis [10]) | Inhibitory zone (Trichophyton benhamiae [11]) | MIC (Trichophyton benhamiae [12]; [28]) | MIC (Candida albicans [13]; [29]) | Concentration (Entamoeba histolytica [14]) | Concentration (Trichomonas vaginalis [18]) | Concentration (Trichomonas vaginalis [19]) | Concentration (Entamoeba histolytica [20]) | further results |
| --- | --- | --- | --- | --- | --- | --- | --- | --- | --- | --- | --- | --- | --- | --- | --- | --- | --- | --- | --- | --- | --- |
| COc1ccc(C(c2ccccc2)[C@H]2NC[C@H](O)[C@H]2OC(C)=O)cc1 (some centres not stated) | 10 mm | 0 mm | 20 mm | 0 mm | 10 mm | > 32 µg/mL | 18 mm | 0 mm | > 32 µg/mL | 16 µg/mL | 13 mm | 32 µg/mL | 16 µg/mL | 0 mm | > 32 µg/mL | > 32 µg/mL | – | – | – | – | Concentration (Entamoeba histolytica [4]): 32 µg/mL; Concentration (Tritrichomonas suis [7]): 32 µg/mL |
| COc1ccc(C[C@H]2NC[C@H](O)[C@H]2OC(C)=O)cc1 (racemic) | – | – | – | – | – | – | – | – | – | 1 µg/mL | – | 0.5 µg/mL | 0.25 µg/mL | – | – | – | 4 µg/mL | 2 µg/mL | 1 µg/mL | 2 µg/mL | Concentration (Entamoeba histolytica [15]): 0.5 µg/mL; Concentration (Entamoeba histolytica [4]): 0.25 µg/mL; Concentration (Tritrichomonas suis [16]): 8 µg/mL; Concentration (Tritrichomonas suis [17]): 2 µg/mL |
| CC(=O)O[C@@H]1[C@@H](O)CN[C@@H]1Cc1ccccc1 | 0 mm | 0 mm | 0 mm | 0 mm | 8 mm | 32 µg/mL (≈ 136 µM) | 0 mm | – | 2 µg/mL (≈ 8.5 µM) | 2 µg/mL | 0 mm | 2 µg/mL | – | 10 mm | 16 µg/mL (≈ 68 µM) | 32 µg/mL (≈ 136 µM) | 16 µg/mL | 8 µg/mL | 4 µg/mL | 2 µg/mL | QA (Saccharomyces cerevisiae [21]): questionable activity; Concentration (Tritrichomonas suis [16]): 32 µg/mL; Concentration (Tritrichomonas suis [7]): 4 µg/mL; Concentration (Tritrichomonas suis [17]): 16 µg/mL |
| CC(=O)O[C@@H]1[C@@H](O)CN[C@@H]1Cc1ccc(C)cc1 | 0 mm | 0 mm | 0 mm | 0 mm | 8 mm | 16 µg/mL (≈ 64.2 µM) | 0 mm | 0 mm | 1 µg/mL (≈ 4.01 µM) | 0.5 µg/mL | 0 mm | 2 µg/mL | – | 10 mm | 4 µg/mL (≈ 16 µM) | 8 µg/mL (≈ 32.1 µM) | 4 µg/mL | 8 µg/mL | 4 µg/mL | 2 µg/mL | Concentration (Entamoeba histolytica [15]): 1 µg/mL; Concentration (Tritrichomonas suis [16]): 16 µg/mL; Concentration (Tritrichomonas suis [7]): 1 µg/mL; Concentration (Tritrichomonas suis [17]): 4 µg/mL |
| COc1ccc(C(C)[C@H]2NC[C@H](O)[C@H]2OC(C)=O)cc1 (some centres not stated) | 0 mm | 24 mm | 8 mm | 0 mm | 0 mm | – | 0 mm | 0 mm | – | 32 µg/mL | 0 mm | – | 32 µg/mL | 0 mm | – | – | – | – | – | – | MIC (Candida albicans [22]): > 32 µg/mL; Concentration (Entamoeba histolytica [4]): 32 µg/mL; MIC (Saccharomyces cerevisiae [23]): > 32 µg/mL; MIC (Trichophyton benhamiae [24]): > 32 µg/mL; MIC (Epidermophyton floccosum [25]): > 32 µg/mL |
| COc1ccc(C[C@H]2NC[C@H](O)[C@H]2OC(C)=O)cc1 (racemic) [ANISOMYCIN] | 0 mm | 0 mm | 0 mm | 0 mm | 8 mm | 32 µg/mL (≈ 121 µM) | 0 mm | 10 mm | 0.5 µg/mL (≈ 1.88 µM) | – | 0 mm | – | – | 10 mm | 4 µg/mL (≈ 15.1 µM) | 8 µg/mL (≈ 30.2 µM) | – | – | – | – | – |
| Cc1ncc([N+](=O)[O-])n1CCO [METRONIDAZOLE] | 0 mm | 20 mm | 25 mm | 0 mm | 8 mm | > 32 µg/mL | 0 mm | – | > 32 µg/mL | 0.12 µg/mL | 0 mm | 0.12 µg/mL | 0.06 µg/mL | 0 mm | > 32 µg/mL | > 32 µg/mL | 0.25 µg/mL | 0.5 µg/mL | 0.25 µg/mL | 0.12 µg/mL | Concentration (Tritrichomonas suis [16]): 0.5 µg/mL; Concentration (Tritrichomonas suis [7]): 0.25 µg/mL |
| COc1cccc(C[C@H]2NC[C@H](O)[C@H]2OC(C)=O)c1 | 10 mm | 10 mm | 15 mm | 0 mm | 8 mm | > 32 µg/mL | 12 mm | 0 mm | 8 µg/mL (≈ 30.2 µM) | 8 µg/mL | 0 mm | 8 µg/mL | 4 µg/mL | 10 mm | > 32 µg/mL | > 32 µg/mL | 32 µg/mL | 32 µg/mL | 16 µg/mL | 16 µg/mL | Concentration (Entamoeba histolytica [4]): 8 µg/mL; Concentration (Tritrichomonas suis [17]): 16 µg/mL |
| COc1ccc(C[C@H]2NC[C@H](O)[C@H]2OC(C)=O)cc1 [ANISOMYCIN] | – | 10 mm | – | – | – | – | – | 13 mm | – | – | – | – | – | – | – | – | – | – | – | – | MIC (Epidermophyton floccosum [3]): 16 µg/mL (≈ 60.3 µM); MIC (Saccharomyces cerevisiae [6]): 0.25 µg/mL (≈ 0.942 µM); MIC (Trichophyton benhamiae [12]): 2 µg/mL (≈ 7.54 µM); MIC (Candida albicans [13]): 4 µg/mL (≈ 15.1 µM) |
